Data published in PubChem BioAssay AID504676 (Southern Research Specialized Biocontainment Screening …, 2011).

System: E. coli EV36 K1 capsule, T7 phage lysis, OD600
Assay: capsule removal specificity in E. coli EV36 – T7 phage, EV36 K1:K-12 hybrid, OD600, set 3, selectivity assay for bacterial capsule biogenesis inhibitor project, dose response (AID 504676)
In short: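 Assay system: E. coli EV36 K1/K-12 hybrid bacteria; Medium: LB growth medium; Reagent: T7 bacteriophage infection; Incubation: 1.5 h pre-phage plus 3 h post-infection, 37 °C; Measured by: absorbance at 600 nm before infection and 3 h post-infection; Replicates: quadruplicate wells for each concentration.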

Question: Which IC50 does the source give for `COc1ccc2nc(NC(=O)c3cccs3)sc2c1` here?
Answer: The IC50 was 5.9 µM.

Question: For `COc1ccc2nc(NC(=O)c3ccco3)sc2c1`, which IC50 is on record?
Answer: The IC50 was 22.9 µM.
